IC50 and Ke data for one compound are collected here from ChEMBL document CHEMBL1127053, “3,4-Dimethyl-4-(3-hydroxyphenyl)piperidines: opioid antagonists with potent anorectant activity” (J Med Chem, 1993).

Where only a bound is given, the exact number is not on record here.

Assay [1] concerns the target Serotonin receptor 2a and 2c (5HT2A and 5HT2C) (Rattus norvegicus, UniProt P08909+P14842). As to the kind of experiment: Tested for affinity against serotonin 5-HT2 receptor using […] (frontal cortex) in rat brain. The class given is tissue-based.
Assay [2] concerns the target Delta-type opioid receptor (Mus musculus) (UniProt P32300). Particulars: Vas deferens; 2 nM.
For assay [3], the target named is T1, Adrenergic receptor alpha-1 (Rattus norvegicus, UniProt P15823+P23944+P43140).
T1 sequence (P15823 whole entry): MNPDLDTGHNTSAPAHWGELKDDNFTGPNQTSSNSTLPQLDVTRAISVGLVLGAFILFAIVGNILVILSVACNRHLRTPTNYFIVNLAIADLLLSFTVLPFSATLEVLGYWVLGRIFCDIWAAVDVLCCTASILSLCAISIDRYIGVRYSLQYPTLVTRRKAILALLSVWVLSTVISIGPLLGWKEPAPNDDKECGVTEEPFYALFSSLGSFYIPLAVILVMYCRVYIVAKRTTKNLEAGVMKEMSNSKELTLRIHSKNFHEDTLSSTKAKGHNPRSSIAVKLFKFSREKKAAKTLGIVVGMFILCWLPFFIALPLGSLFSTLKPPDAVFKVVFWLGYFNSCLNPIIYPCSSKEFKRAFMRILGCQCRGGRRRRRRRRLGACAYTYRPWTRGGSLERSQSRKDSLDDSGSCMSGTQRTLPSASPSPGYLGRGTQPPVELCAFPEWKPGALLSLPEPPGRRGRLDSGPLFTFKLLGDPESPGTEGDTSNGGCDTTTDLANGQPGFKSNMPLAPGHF
T1 sequence (P23944 whole entry): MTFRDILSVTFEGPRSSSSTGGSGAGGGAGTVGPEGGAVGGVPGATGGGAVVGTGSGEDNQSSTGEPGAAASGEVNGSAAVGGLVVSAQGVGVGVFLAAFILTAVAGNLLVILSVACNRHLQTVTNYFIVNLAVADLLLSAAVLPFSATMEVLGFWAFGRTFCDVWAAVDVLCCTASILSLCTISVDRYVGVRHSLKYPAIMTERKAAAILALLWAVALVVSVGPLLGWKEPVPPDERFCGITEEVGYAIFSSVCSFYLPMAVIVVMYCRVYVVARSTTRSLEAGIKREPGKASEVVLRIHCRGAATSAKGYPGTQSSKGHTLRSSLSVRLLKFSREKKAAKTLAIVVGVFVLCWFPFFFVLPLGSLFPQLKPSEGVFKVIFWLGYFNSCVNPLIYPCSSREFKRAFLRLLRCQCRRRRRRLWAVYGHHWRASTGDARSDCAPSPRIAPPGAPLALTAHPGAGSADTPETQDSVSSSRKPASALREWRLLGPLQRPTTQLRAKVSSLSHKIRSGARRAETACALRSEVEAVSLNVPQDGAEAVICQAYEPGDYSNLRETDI
T1 sequence (P43140 whole entry): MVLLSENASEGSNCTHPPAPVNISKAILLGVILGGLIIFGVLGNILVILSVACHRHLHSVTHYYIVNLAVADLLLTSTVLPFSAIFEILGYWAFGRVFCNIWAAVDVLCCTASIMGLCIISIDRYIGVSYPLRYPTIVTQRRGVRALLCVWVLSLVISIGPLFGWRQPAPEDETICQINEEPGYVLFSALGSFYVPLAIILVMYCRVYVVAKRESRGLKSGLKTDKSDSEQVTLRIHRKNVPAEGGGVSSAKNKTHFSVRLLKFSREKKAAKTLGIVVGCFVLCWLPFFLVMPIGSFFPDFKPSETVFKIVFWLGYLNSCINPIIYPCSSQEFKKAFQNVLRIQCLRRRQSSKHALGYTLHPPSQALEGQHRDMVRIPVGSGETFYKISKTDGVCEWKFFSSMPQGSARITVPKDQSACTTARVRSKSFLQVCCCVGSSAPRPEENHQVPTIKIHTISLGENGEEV
The assay can be described thus: Tested for affinity against alpha-adrenergic using [3H]WB-4101 in rat brain. The class given is tissue-based. Put shortly:
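Radioligand binding in cortical membranes from male Sprague-Dawley rats (110-150 g). Ligands: [3H]serotonin for 5-HT1, [3H]QNB for muscarinic, [3H]WB4101 for α1, [3H]clonidine for α2, [3H]dihydroalprenolol for β-adrenergic.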

Chain of Delta-type opioid receptor (Mus musculus) (P32300 whole entry): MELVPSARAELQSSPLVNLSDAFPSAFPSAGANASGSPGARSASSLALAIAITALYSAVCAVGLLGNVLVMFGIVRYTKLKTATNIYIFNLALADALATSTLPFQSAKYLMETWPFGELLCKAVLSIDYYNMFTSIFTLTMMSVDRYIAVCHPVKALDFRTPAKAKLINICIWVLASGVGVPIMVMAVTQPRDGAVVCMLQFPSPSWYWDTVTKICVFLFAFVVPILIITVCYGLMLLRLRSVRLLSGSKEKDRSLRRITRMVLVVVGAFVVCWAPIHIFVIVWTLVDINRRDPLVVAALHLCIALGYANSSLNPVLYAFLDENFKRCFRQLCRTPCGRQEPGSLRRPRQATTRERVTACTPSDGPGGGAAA

In general, IC50 refers to the concentration needed to halve the response being measured. For the compound `C[C@H]1CN(CC[C@H](O)C2CCCCC2)CC[C@@]1(C)c1cccc(O)c1`, the values for the IC50 in assay [1] and in assay [3] were above 1000 nM and above 5 µM, respectively. Also, the Ke in assay [2] turned out to be 1.64 nM.
